# Screens deposited in PubChem BioAssay by several laboratories.
# E coli WT exp: growth inhibitors of E. coli BW25113 wild type; growth inhibition, % at 100 µM; actives 0.15% (n = 98,000); OD600 absorbance; AID 710;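 active = growth inhibition above about 50% at one test dose, limit read from the data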;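 note: growth measured after 20 h incubation at 37 °C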
# H69AR growth 86K: growth inhibitors of human H69AR lung tumor cells; H69AR lung tumor viability, ATP luminescence, 72 h; active compounds read low; viability, % at 10 µM; actives 6% (n = 85,000); AID 598;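 active = viability at or below 40%; inactive = viability above 40%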;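 note: multidrug resistant small cell line overexpressing MRP-1 efflux transporter; 100% = mean luminescence of untreated control wells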
# Lung fibro prol: blocks proliferation of human lung fibroblasts | LL 47 human lung fibroblast viability, ATP luminescence; active compounds read low | actives 1.1% (n = 85,000) | viability, % at 10 µM;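 active = viability at or below 50% in the single dose screen; inactive = viability above 50%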;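 note: compound exposure lasted 72 h before the ATP readout; 100% = median luminescence of untreated cell-only wells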
#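 Test system: LL 47 human lung fibroblasts / Incubation: 72 h compound exposure at 37 °C after overnight plating / Technique: luminescent ATP detection, CellTiter-Glo / Compound dosing: 0.1% DMSO in all compound wells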
# HUVEC inhibit: human endothelial cell proliferation inhibition; HUVEC proliferation, CellTiter-Glo luminescence, 72 h; active compounds read low; viability, % at 10 µM (by protocol); actives 1.1% (n = 86,000); AID 648;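 active = viability at or below 30%; inactive = viability above 30%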;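 note: 100% = median luminescence of DMSO-only cell control wells on each plate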
# Jurkat viability: cytotoxicity toward Jurkat cells. Jurkat E6.1 viability, ATP luminescence, 48 h. inhibition, % at 4 µM. actives 1.2% (n = 56,000);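 active = inhibition above the mean inhibition of all tested compounds plus 3 SD, cut at about 28% in these data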
# tolC growth inh: blocks growth of E. coli BW25113 tolC mutant; OD615; growth inhibition, % at 10 µM (by protocol); actives 2.2% (n = 65,000);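 active = growth inhibition at or above a cutoff equal to the mean over every tested compound plus 3 SD, cut at about 60% in these data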;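 note: growth measured after 20 h incubation at 37 °C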
#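 Doses: one dose of 10 µM final / Material: E. coli BW25113 ΔtolC::kan, tolC deletion mutant strain / Buffer or medium: LB with kanamycin 50 µg/mL / Evaluation: percent growth inhibition / Detection: optical density read at 615 nm / Incubation: 37 °C, 20 h exposure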
# Active calls of the source: *; . = not tested or not shown. Most compounds without a hit are left out; they make up all but 6.4% or so of the library.
SMILES,E coli WT exp,H69AR growth 86K,Lung fibro prol,HUVEC inhibit,Jurkat viability,tolC growth inh
O=C(CN1CCOCC1)Nc1ccccc1Cl,9.0,97.6,91.4,91.7,.,.
Cn1c(=O)c(C(=O)NC2CCCCCCC2)c(O)c2ccccc21,-2.0,98.7,95.6,101.9,-4.1,-8.5
CCOc1cc(N2CCOCC2)c(OCC)cc1NC(=O)COC(=O)c1cc(C)oc1C,-17.0,37.6*,95.1,92.9,-7.1,-8.4
CCCc1nc(SCC(=O)N2CCCC2)c2ccccc2n1,7.0,37.8*,92.5,82.4,-3.6,1.1
CN(CC(=O)O)S(=O)(=O)c1cccs1,-8.0,91.7,103.5,102.6,0.1,-21.8
Cc1ccc(CNc2nc3ccccc3n3nnnc23)cc1,-3.0,29.6*,100.1,89.3,-13.6,21.1
CCc1nnc(NC(=O)CSc2nccn2-c2cc(C)cc(C)c2)s1,-2.0,22.1*,99.4,78.3,18.6,9.0
COC(=O)C1=C(O)/C(=C\c2ccc(CNC(=O)C(=O)Nc3ccc(C)cc3)o2)N=C1C,-6.0,25.4*,24.9*,59.9,.,.
CCn1c(SCC(=O)N2CCOCC2)nc2oc3c(Cl)cc(Cl)cc3c(=O)c2c1=O,1.0,14.0*,87.4,87.6,3.0,17.7
Cc1nc2ccc(Cc3ccc4nc(C)[nH]c4c3)cc2[nH]1,.,97.8,96.9,92.2,.,.
CC(C)c1nnc(NC(=O)c2sc3ccccc3c2Cl)s1,10.0,81.2,104.6,95.4,.,.
Nc1c(-c2ccccc2)nc(Cl)nc1-c1ccccc1,1.0,.,.,.,.,.
O=C(NCc1cccnc1)NC1(C(F)(F)F)Oc2ccc(Cl)cc2O1 (centres undefined),18.0,31.2*,69.7,51.3,44.7*,4.1
CCOc1ccc(-n2c(COc3ccccc3)nnc2SCC(N)=O)cc1,5.0,92.1,87.6,89.9,2.8,-7.8
CCCc1cc(-c2[nH]ncc2-c2ccc3c(c2)OCCCO3)c(O)cc1O,15.0,77.4,93.6,48.2,7.2,100.0*
CCOC(=O)C1=C(CSc2nc3c(cc2C#N)CN(C)CC3)OC(N)=C(C#N)C1c1ccc(Cl)cc1 (centres undefined),4.0,35.6*,102.9,88.1,.,.
CCOC(=O)c1ccccc1NC(=O)Cn1cnc2c(cnn2C(C)(C)C)c1=O,-12.0,37.3*,95.4,81.9,-6.0,-5.7
COc1ccc(-c2noc(CCC(=O)NCc3cccnc3)n2)cc1,2.0,96.4,90.3,89.7,-1.3,-10.5
Cc1ccc(C(=O)Nc2nc3ccc(S(C)(=O)=O)cc3s2)o1,.,29.2*,76.9,66.5,.,.
Cc1cccc(-n2ncc3c(NCc4ccco4)ncnc32)c1,0.0,26.3*,89.0,73.4,.,-0.2
Oc1c(CN2CCCCC2)cc(COCc2ccccc2)c2cccnc12,30.0,.,.,.,33.7*,100.0*
CCOC(=O)CSc1n[nH]c(-c2ccco2)n1,2.0,94.5,103.3,106.4,-2.4,-9.0
CC1=C(C(=O)OC2CCCC2)C(c2ccc(C)o2)C2=C(CC(c3cccs3)CC2=O)N1 (centres undefined),-5.0,35.3*,84.9,92.7,7.7,64.7*
Cc1ccn2c(-c3csc(NCc4ccccc4)n3)c(C)nc2c1,.,21.5*,85.3,62.8,.,.
COc1ccc(CCNC(=O)CCS(=O)(=O)c2ccc3c(c2)CCN3C(C)=O)cc1OC,1.0,91.8,103.3,102.1,-4.6,-19.5
SMILES,E coli WT exp,H69AR growth 86K,Lung fibro prol,HUVEC inhibit,Jurkat viability,tolC growth inh
O=C(Nc1ccc(C(=O)N2CCOCC2)cc1)c1cccs1,-3.0,98.6,100.9,93.6,-4.5,-14.2
CCOC(=O)CSc1nc2cc(C)ccc2cc1C#N,-4.0,34.1*,83.2,77.7,10.9,13.5
COc1ccc(NC(=O)N(C2CCCCC2)C(C)c2ccco2)c(OC)c1 (centres undefined),-17.0,85.0,95.3,113.3,-6.2,68.6*
CCN1C=CC(=C2C(=O)c3ccccc3C2=O)C=C1,0.0,27.1*,68.7,61.2,32.6,-15.1
COC(=O)Cn1c2c(c3cc(C)ccc31)CCCC2,.,101.7,91.8,104.4,-2.1,24.6
Cn1c(/C(C#N)=C(\O)COc2ccc3ccccc3c2)nc2ccccc21,-2.0,12.2*,83.6,57.9,1.5,2.9
Cn1c(=O)[nH]c(=O)c2c1nc(CN1CCN(c3ccccc3F)CC1)n2CC(N)=O,5.0,95.9,93.1,101.6,-3.9,-18.1
Cc1[nH]n(-c2ccc([N+](=O)[O-])cc2)c(=O)c1N=Nc1nc2ccccc2s1,.,35.3*,.,40.6,.,.
Cc1ccc(C2C(C#N)=C(N)Oc3cc4c(cc32)OCO4)cc1 (centres undefined),-4.0,15.5*,76.1,73.9,0.9,18.9
